In brackets after ≈: the same amount, converted by molar mass.
Assays:
Candida albicans [1] = assay: Antifungal activity against Candida albicans; format: functional
Procedure, shortened: (§1)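 Broth microdilution in flat-bottom plates in RPMI 1640 with 2% glucose; inoculum 0.5 × 105 to 2.5 × 10^5 CFU/ml. MICs were read spectrophotometrically at 24 h. AMB endpoint: ≥90% growth reduction vs drug-free control well. Azole and CPF endpoint: 50% reduction in optical density. MFC was taken as the lowest concentration giving 99% killing.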

Nakaseomyces glabratus [2] = assay: Antifungal activity against Candida glabrata; format: functional; procedure, shortened: as §1
Candida parapsilosis [3] = assay: Antifungal activity against Candida parapsilosis; format: functional; conditions: Lodderomyces parapsilosis; procedure, shortened: as §1
Pichia kudriavzevii [4] = assay: Antifungal activity against Candida krusei; format: functional
Procedure, shortened: (§2)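 EUCAST broth microdilution for yeasts in flat-bottom plates, RPMI 1640 with 2% glucose, inoculum 0.5 × 105 to 2.5 × 10^5 CFU/ml. […] MFC is the lowest concentration giving 99% killing.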

Clavispora lusitaniae [5] = assay: Antifungal activity against Candida lusitaniae; format: functional; procedure, shortened: as §1
Candida tropicalis [6] = assay: Antifungal activity against Candida tropicalis; format: functional; procedure, shortened: as §1
[7] = test system: Meyerozyma guilliermondii; assay: Antifungal activity against Candida guilliermondii; format: functional; procedure, shortened: as §1
Saccharomyces cerevisiae [8] = assay: Antifungal activity against Saccharomyces cerevisiae; format: functional
Procedure, shortened: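 Broth microdilution following EUCAST for fermentative yeasts, in flat-bottom plates with RPMI 1640 plus 2% glucose. Inoculum was 0.5 × 10^5 to 2.5 × 10^5 CFU/ml. End points were read spectrophotometrically at 24 h: ≥90% growth reduction versus a drug-free control for amphotericin B, and 50% OD reduction for azoles and caspofungin. MFC was the lowest concentration giving 99% killing.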

[9] = Antifungal activity against Cryptococcus neoformans var. neoformans; format: functional; conditions: Cryptococcus deneoformans
Procedure, shortened: (§3)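 EUCAST yeast microdilution, modified for nonfermentative yeasts: plates were sealed and agitated at 350 rpm and 30°C for 48 h.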

Cryptococcus gattii [10] = assay: Antifungal activity against Cryptococcus neoformans var. gattii; format: functional, Cryptococcus bacillisporus; procedure, shortened: as §3
Trichosporon inkin [11] = assay: Antifungal activity against Trichosporon inkin; format: functional
Procedure, shortened: (§4)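 Nonfermentative yeasts were tested by the EUCAST microdilution recommendations with one change: plates were sealed and agitated at 350 rpm and 30°C for 48 h.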

Trichosporon asahii [12] = assay: Antifungal activity against Trichosporon asahii; format: functional; procedure, shortened: as §4
Geotrichum candidum [13] = assay: Antifungal activity against Geotrichum candidum; format: functional
Aspergillus fumigatus [14] = assay: Antifungal activity against Aspergillus fumigatus; format: functional
Aspergillus terreus [15] = assay: Antifungal activity against Aspergillus terreus; format: functional
Aspergillus flavus [16] = assay: Antifungal activity against Aspergillus flavus; format: functional
Aspergillus niger [17] = assay: Antifungal activity against Aspergillus niger; format: functional
Rhizomucor = assay: Antifungal activity against Rhizomucor species; format: functional
Lichtheimia corymbifera [18] = assay: Antifungal activity against Absidia corymbifera; format: functional
Absidia = assay: Antifungal activity against Absidia species; format: functional
[19] = Antifungal activity against Rhizopus microsporus var. oligosporus; format: functional
Procedure, shortened: (§5)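 Broth microdilution following the EUCAST reference procedure for spore-forming moulds, in flat-bottom plates with RPMI 1640 plus 2% glucose. Inoculum was 2 × 10^5 to 5 × 10^5 CFU/ml. MICs were read visually at 24 and 48 h as 100% growth reduction versus a drug-free control for polyenes and azoles. MEC was used for caspofungin. Tests were run in duplicate and repeated twice.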

Rhizopus arrhizus [20] = assay: Antifungal activity against Rhizopus oryzae; format: functional; procedure, shortened: as §5
Rhizopus = assay: Antifungal activity against Rhizopus species; format: functional; procedure, shortened: as §5
Mucor hiemalis = assay: Antifungal activity against Mucor hiemalis; format: functional
Mucor [21] = assay: Antifungal activity against Mucor species; format: functional
Cunninghamella [22] = assay: Antifungal activity against Cunninghamella species; format: functional
Lomentospora prolificans = assay: Antifungal activity against Scedosporium prolificans; format: functional; procedure, shortened: as §5
Scedosporium apiospermum [23] = assay: Antifungal activity against Scedosporium apiospermum; format: functional; procedure, shortened: as §5
Talaromyces marneffei [24] = assay: Antifungal activity against Penicillium marneffei; format: functional
Penicillium sp. [25] = assay: Antifungal activity against Penicillium species; format: functional
Fusarium solani [26] = assay: Antifungal activity against Fusarium solani; format: functional
Fusarium oxysporum [27] = assay: Antifungal activity against Fusarium oxysporum; format: functional
Sporothrix schenckii [28] = assay: Antifungal activity against Sporothrix schenckii; format: functional; procedure, shortened: as §5
Curvularia lunata [29] = assay: Antifungal activity against Curvularia lunata; format: functional
Curvularia australiensis [30] = assay: Antifungal activity against Bipolaris australiensis; format: functional
Procedure, shortened: (§6)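 Dematiaceous fungi were tested by the EUCAST spore-forming mold reference procedure: flat-bottom microdilution plates, RPMI 1640 plus 2% glucose, inoculum 2 × 105 to 5 × 10^5 CFU/ml. Endpoints were read visually at 24 and 48 h. Polyenes and azoles: 100% growth reduction vs drug-free control. CPF: minimum effective concentration. Run in duplicate and repeated twice.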

[31] = Antifungal activity against Rhinocladiella aquaspersa; format: functional; procedure, shortened: as §6
Candida albicans [32] = assay: Antifungal activity against Candida albicans by EUCAST method; format: functional; procedure, shortened: as §1
Nakaseomyces glabratus [33] = assay: Antifungal activity against Candida glabrata by EUCAST method; format: functional; procedure, shortened: as §1
Candida parapsilosis [34] = assay: Antifungal activity against Candida parapsilosis by EUCAST method; format: functional; conditions: Lodderomyces parapsilosis; procedure, shortened: as §1
Pichia kudriavzevii [35] = assay: Antifungal activity against Candida krusei by EUCAST method; format: functional; procedure, shortened: as §1
Clavispora lusitaniae [36] = assay: Antifungal activity against Candida lusitaniae by EUCAST method; format: functional; procedure, shortened: as §1
Candida tropicalis [37] = assay: Antifungal activity against Candida tropicalis by EUCAST method; format: functional; procedure, shortened: as §1
[38] = test system: Meyerozyma guilliermondii; assay: Antifungal activity against Candida guilliermondii by EUCAST method; format: functional; procedure, shortened: as §1
Saccharomyces cerevisiae [39] = assay: Antifungal activity against Saccharomyces cerevisiae by EUCAST method; format: functional; procedure, shortened: as §2
[40] = Antifungal activity against Cryptococcus neoformans var. neoformans by EUCAST method; format: functional; conditions: Cryptococcus deneoformans; procedure, shortened: as §3
Cryptococcus gattii [41] = assay: Antifungal activity against Cryptococcus neoformans var. gattii by EUCAST method; format: functional, Cryptococcus bacillisporus; procedure, shortened: as §3
Trichosporon inkin [42] = assay: Antifungal activity against Trichosporon inkin by EUCAST method; format: functional; procedure, shortened: as §4
Trichosporon asahii [43] = assay: Antifungal activity against Trichosporon asahii by EUCAST method; format: functional; procedure, shortened: as §4
Geotrichum candidum [44] = assay: Antifungal activity against Geotrichum candidum by EUCAST method; format: functional
Aspergillus fumigatus [45] = assay: Antifungal activity against Aspergillus fumigatus by EUCAST method; format: functional
Aspergillus terreus [46] = assay: Antifungal activity against Aspergillus terreus by EUCAST method; format: functional
Aspergillus flavus [47] = assay: Antifungal activity against Aspergillus flavus by EUCAST method; format: functional
Aspergillus niger [48] = assay: Antifungal activity against Aspergillus niger by EUCAST method; format: functional
Lichtheimia corymbifera [49] = assay: Antifungal activity against Absidia corymbifera by EUCAST method; format: functional
Rhizopus arrhizus [50] = assay: Antifungal activity against Rhizopus oryzae by EUCAST method; format: functional; procedure, shortened: as §5
Mucor [51] = assay: Antifungal activity against Mucor species by EUCAST method; format: functional
Cunninghamella [52] = assay: Antifungal activity against Cunninghamella species by EUCAST method; format: functional
Scedosporium apiospermum [53] = assay: Antifungal activity against Scedosporium apiospermum by EUCAST method; format: functional; procedure, shortened: as §5
Talaromyces marneffei [54] = assay: Antifungal activity against Penicillium marneffei by EUCAST method; format: functional
Penicillium sp. [55] = assay: Antifungal activity against Penicillium species by EUCAST method; format: functional
Fusarium solani [56] = assay: Antifungal activity against Fusarium solani by EUCAST method; format: functional
Fusarium oxysporum [57] = assay: Antifungal activity against Fusarium oxysporum by EUCAST method; format: functional
Sporothrix schenckii [58] = assay: Antifungal activity against Sporothrix schenckii by EUCAST method; format: functional; procedure, shortened: as §5
Curvularia lunata [59] = assay: Antifungal activity against Curvularia lunata by EUCAST method; format: functional; procedure, shortened: as §6
Curvularia australiensis [60] = assay: Antifungal activity against Bipolaris australiensis by EUCAST method; format: functional; procedure, shortened: as §6
[61] = Antifungal activity against Rhinocladiella aquaspersa by EUCAST method; format: functional; procedure, shortened: as §6

## CCC(C)n1ncn(-c2ccc(N3CCN(c4ccc(OCC5COC(Cn6cncn6)(c6ccc(Cl)cc6Cl)O5)cc4)CC3)cc2)c1=O (stereo unspecified) [ITRACONAZOLE]
Candida albicans [1]
  MFC: 0.06 µg/mL (≈ 0.085 µM)
Nakaseomyces glabratus [2]
  MFC: > 4 µg/mL
Candida parapsilosis [3]
  MFC: 0.06 µg/mL (≈ 0.085 µM)
Pichia kudriavzevii [4]
  MFC: 0.5 µg/mL (≈ 0.709 µM)
Clavispora lusitaniae [5]
  MFC: 0.25 µg/mL (≈ 0.354 µM)
Candida tropicalis [6]
  MFC: > 0.25 µg/mL
[7]
  MFC: 2 µg/mL (≈ 2.83 µM)
Saccharomyces cerevisiae [8]
  MFC: > 4 µg/mL
[9]
  MFC: 0.5 µg/mL (≈ 0.709 µM)
Cryptococcus gattii [10]
  MFC: 0.5 µg/mL (≈ 0.709 µM)
Trichosporon inkin [11]
  MFC: 0.25 µg/mL (≈ 0.354 µM)
Trichosporon asahii [12]
  MFC: > 4 µg/mL
Geotrichum candidum [13]
  MFC: > 8 µg/mL
Aspergillus fumigatus [14]
  MFC: 2 µg/mL (≈ 2.83 µM)
Aspergillus terreus [15]
  MFC: 0.5 µg/mL (≈ 0.709 µM)
Aspergillus flavus [16]
  MFC: 0.5 µg/mL (≈ 0.709 µM)
Aspergillus niger [17]
  MFC: > 4 µg/mL
Rhizomucor
  MFC: > 2 µg/mL
Lichtheimia corymbifera [18]
  MFC: > 2 µg/mL
Absidia
  MFC: > 2 µg/mL
[19]
  MFC: > 8 µg/mL
Rhizopus arrhizus [20]
  MFC: > 8 µg/mL
Rhizopus
  MFC: > 4 µg/mL
Mucor hiemalis
  MFC: > 8 µg/mL
Mucor [21]
  MFC: > 4 µg/mL
Cunninghamella [22]
  MFC: 4 µg/mL (≈ 5.67 µM)
Lomentospora prolificans
  MFC: > 8 µg/mL
Scedosporium apiospermum [23]
  MFC: > 4 µg/mL
Talaromyces marneffei [24]
  MFC: 0.25 µg/mL (≈ 0.354 µM)
Penicillium sp. [25]
  MFC: > 2 µg/mL
Fusarium solani [26]
  MFC: > 8 µg/mL
Fusarium oxysporum [27]
  MFC: 0.25 µg/mL (≈ 0.354 µM)
Sporothrix schenckii [28]
  MFC: 0.5 µg/mL (≈ 0.709 µM)
Curvularia lunata [29]
  MFC: 0.5 µg/mL (≈ 0.709 µM)
Curvularia australiensis [30]
  MFC: 0.5 µg/mL (≈ 0.709 µM)
[31]
  MFC: 0.5 µg/mL (≈ 0.709 µM)
Candida albicans [32]
  MIC: 0.23 µg/mL (≈ 0.326 µM)
Nakaseomyces glabratus [33]
  MIC: 0.83 µg/mL (≈ 1.18 µM)
Candida parapsilosis [34]
  MIC: 0.32 µg/mL (≈ 0.453 µM)
Pichia kudriavzevii [35]
  MIC: 1.1 µg/mL (≈ 1.56 µM)
Clavispora lusitaniae [36]
  MIC: 0.07 µg/mL (≈ 0.0992 µM)
Candida tropicalis [37]
  MIC: 0.56 µg/mL (≈ 0.794 µM)
[38]
  MIC: 0.87 µg/mL (≈ 1.23 µM)
Saccharomyces cerevisiae [39]
  MIC: 2 µg/mL (≈ 2.83 µM)
[40]
  MIC: 0.11 µg/mL (≈ 0.156 µM)
Cryptococcus gattii [41]
  MIC: 0.22 µg/mL (≈ 0.312 µM)
Trichosporon inkin [42]
  MIC: 0.21 µg/mL (≈ 0.298 µM)
Trichosporon asahii [43]
  MIC: 0.17 µg/mL (≈ 0.241 µM)
Geotrichum candidum [44]
  MIC: 1.45 µg/mL (≈ 2.05 µM)
Aspergillus fumigatus [45]
  MIC: 0.46 µg/mL (≈ 0.652 µM)
Aspergillus terreus [46]
  MIC: 0.58 µg/mL (≈ 0.822 µM)
Aspergillus flavus [47]
  MIC: 0.59 µg/mL (≈ 0.836 µM)
Aspergillus niger [48]
  MIC: 0.98 µg/mL (≈ 1.39 µM)
Lichtheimia corymbifera [49]
  MIC: 2.5 µg/mL (≈ 3.54 µM)
Rhizopus arrhizus [50]
  MIC: 4 µg/mL (≈ 5.67 µM)
Mucor [51]
  MIC: 4.36 µg/mL (≈ 6.18 µM)
Cunninghamella [52]
  MIC: 1.75 µg/mL (≈ 2.48 µM)
Scedosporium apiospermum [53]
  MIC: 2.66 µg/mL (≈ 3.77 µM)
Talaromyces marneffei [54]
  MIC: 0.25 µg/mL (≈ 0.354 µM)
Penicillium sp. [55]
  MIC: 4.25 µg/mL (≈ 6.02 µM)
Fusarium solani [56]
  MIC: 6 µg/mL (≈ 8.5 µM)
Fusarium oxysporum [57]
  MIC: 4.5 µg/mL (≈ 6.38 µM)
Sporothrix schenckii [58]
  MIC: 0.12 µg/mL (≈ 0.17 µM)
Curvularia lunata [59]
  MIC: 0.03 µg/mL (≈ 0.0425 µM)
Curvularia australiensis [60]
  MIC: 0.12 µg/mL (≈ 0.17 µM)
[61]
  MIC: 0.12 µg/mL (≈ 0.17 µM)
